# Measured values from ChEMBL document CHEMBL4828738, “Design, synthesis and evaluation of novel 5-phenylthiophene derivatives as potent fungicidal of Candida albicans and antifungal reagents of fluconazole-resistant fungi” (Eur J Med Chem, 2021).
# Columns and labels:
# Candida albicans [1] = experiment: Anti-biofilm activity in Candida albicans CPCC400616 assessed as inhibition of biofilm formation incubated for 24 hrs by XTT assay; format: functional
# Method in brief: (§1)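 C. albicans CPCC400616 suspension placed in wells at 37 °C. Non-adherent cells and medium were removed at 3, 6, 18 or 24 h and wells washed with PBS. Compounds were added at a range of concentrations in fresh RPMI 1640 and incubated a further 24 h at 37 °C. Biofilm metabolic activity was read by XTT reduction.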
# Candida albicans [2] = experiment: Antifungal activity against fluconazole-resistant Candida albicans 901 assessed as fungal growth inhibition by CLSI protocol based method
# Candida albicans [3] = experiment: Antifungal activity against fluconazole-resistant Candida albicans 311 assessed as fungal growth inhibition by CLSI protocol based method
# Candida parapsilosis = experiment: Antifungal activity against Candida parapsilosis GIM2.190 assessed as fungal growth inhibition by CLSI protocol based method; format: functional; details: Lodderomyces parapsilosis
# Candida albicans [4] = experiment: Anti-biofilm activity in Candida albicans CPCC400616 assessed as inhibition of biofilm formation incubated for 18 hrs by XTT assay; format: functional; method in brief: as §1
# Nakaseomyces glabratus = experiment: Antifungal activity against Candida glabrata assessed as fungal growth inhibition by CLSI protocol based method; format: functional
# Candida albicans [5] = experiment: Anti-biofilm activity in Candida albicans CPCC400616 assessed as inhibition of biofilm formation incubated for 3 hrs by XTT assay; format: functional; method in brief: as §1
# MCF7 = experiment: Cytotoxicity against human MCF7 cells assessed as reduction in cell viability measured after 96 hrs by MTT assay; format: ADME, cell-based; details: MCF7, 96 h
# [6] = target: T1, Lanosterol 14-alpha demethylase (Candida albicans (strain SC5314 / ATCC MYA-2876) (Yeast), UniProt P10613); experiment: Inhibition of CYP51 in Candida albicans assessed as 14alpha-methylfecosterol level at 0.25 ug/ml measured after 18 hrs by GC-MS analysis relative to control; design: scale not given: the % may be the effect or the level left; details: at 0.25 µg/mL
# T1 sequence (P10613 whole entry): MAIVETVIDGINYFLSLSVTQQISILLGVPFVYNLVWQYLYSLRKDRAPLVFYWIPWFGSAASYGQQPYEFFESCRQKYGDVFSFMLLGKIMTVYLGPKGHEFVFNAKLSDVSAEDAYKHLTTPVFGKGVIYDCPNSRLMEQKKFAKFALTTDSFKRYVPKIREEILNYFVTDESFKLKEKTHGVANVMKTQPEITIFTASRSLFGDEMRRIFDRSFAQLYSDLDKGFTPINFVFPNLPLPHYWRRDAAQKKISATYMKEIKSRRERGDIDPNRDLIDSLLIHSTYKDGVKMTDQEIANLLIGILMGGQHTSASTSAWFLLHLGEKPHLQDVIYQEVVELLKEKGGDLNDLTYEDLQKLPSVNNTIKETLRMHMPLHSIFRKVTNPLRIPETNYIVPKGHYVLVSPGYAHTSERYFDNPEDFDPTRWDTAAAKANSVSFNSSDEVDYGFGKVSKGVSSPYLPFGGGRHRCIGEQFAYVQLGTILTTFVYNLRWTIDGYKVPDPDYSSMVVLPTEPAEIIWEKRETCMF
# Candida albicans [7] = experiment: Antifungal activity against fluconazole-resistant Candida albicans 632 assessed as fungal growth inhibition by CLSI protocol based method
# Candida albicans [8] = experiment: Antifungal activity against Candida albicans ATCC SC5314 assessed as fungal growth inhibition by CLSI protocol based method; format: functional
# [9] = target: T1, Lanosterol 14-alpha demethylase; experiment: Inhibition of CYP51 in Candida albicans assessed as ergosterol level at 0.25 ug/ml after 18 hrs by GC-MS analysis (reference value: 96.93 %); design: scale not given: the % may be the effect or the level left; details: at 0.25 µg/mL
# THLE-2 = experiment: Cytotoxicity against human THLE-2 cells assessed as reduction in cell viability measured after 96 hrs by MTT assay; format: ADME, cell-based; details: THLE-2, 96 h
# Pichia kudriavzevii = experiment: Antifungal activity against Candida krusei GIM2.1 assessed as fungal growth inhibition by CLSI protocol based method; format: functional
# Candida tropicalis = experiment: Antifungal activity against Candida tropicalis CGMCC 2.3739 assessed as fungal growth inhibition by CLSI protocol based method; format: functional
# Candida albicans [10] = experiment: Antifungal activity against fluconazole-resistant Candida albicans 904 assessed as fungal growth inhibition by CLSI protocol based method
# Candida albicans [11] = experiment: Anti-biofilm activity in Candida albicans CPCC400616 assessed as inhibition of biofilm formation incubated for 6 hrs by XTT assay; format: functional; method in brief: as §1
# [12] = target: T1, Lanosterol 14-alpha demethylase; experiment: Inhibition of CYP51 in Candida albicans assessed as Eburicol level at 0.25 ug/ml measured after 18 hrs by GC-MS analysis relative to control; design: scale not given: the % may be the effect or the level left; details: at 0.25 µg/mL
# Cryptococcus neoformans = experiment: Antifungal activity against Cryptococcus neoformans CGMCC2.3161 assessed as fungal growth inhibition by CLSI protocol based method; format: functional
# Candida albicans [13] = experiment: Antifungal activity against fluconazole-resistant Candida albicans 100 assessed as fungal growth inhibition by CLSI protocol based method
# [14] = target: T1, Lanosterol 14-alpha demethylase; experiment: Inhibition of CYP51 in Candida albicans assessed as lanosterol level at 0.25 ug/ml measured after 18 hrs by GC-MS analysis relative to control; design: scale not given: the % may be the effect or the level left; details: at 0.25 µg/mL
# Candida albicans [15] = experiment: Antifungal activity against Candida albicans CPCC400616 assessed as fungal growth inhibition by CLSI protocol based method; format: functional
# [16] = target: T1, Lanosterol 14-alpha demethylase; experiment: Inhibition of CYP51 in Candida albicans assessed as other sterols level at 0.25 ug/ml measured after 18 hrs by GC-MS analysis relative to control; design: scale not given: the % may be the effect or the level left; details: at 0.25 µg/mL
# Candida albicans [17] = experiment: Fungicidal activity against Candida albicans ATCC SC5314 assessed as inhibition of visible fungal growth measured after 48 hrs; format: functional
# Candida albicans [18] = experiment: Antifungal activity against fluconazole-resistant Candida albicans 103 assessed as fungal growth inhibition by CLSI protocol based method
# A549 = experiment: Cytotoxicity against human A549 cells assessed as reduction in cell viability measured after 96 hrs by MTT assay; format: ADME, cell-based; details: A549, 96 h
# CYP2C9 = CYP2C9 (Homo sapiens, UniProt P11712); experiment: Inhibition of CYP2C9 in human liver Microsome using diclofenac as substrate preincubated for 10 mins followed by NADPH addition and further incubated for 10 mins as substrate by LC-MS/MS analysis relative to control; details: liver microsomes, probe diclofenac
# CYP2C9, sequence (P11712 whole entry): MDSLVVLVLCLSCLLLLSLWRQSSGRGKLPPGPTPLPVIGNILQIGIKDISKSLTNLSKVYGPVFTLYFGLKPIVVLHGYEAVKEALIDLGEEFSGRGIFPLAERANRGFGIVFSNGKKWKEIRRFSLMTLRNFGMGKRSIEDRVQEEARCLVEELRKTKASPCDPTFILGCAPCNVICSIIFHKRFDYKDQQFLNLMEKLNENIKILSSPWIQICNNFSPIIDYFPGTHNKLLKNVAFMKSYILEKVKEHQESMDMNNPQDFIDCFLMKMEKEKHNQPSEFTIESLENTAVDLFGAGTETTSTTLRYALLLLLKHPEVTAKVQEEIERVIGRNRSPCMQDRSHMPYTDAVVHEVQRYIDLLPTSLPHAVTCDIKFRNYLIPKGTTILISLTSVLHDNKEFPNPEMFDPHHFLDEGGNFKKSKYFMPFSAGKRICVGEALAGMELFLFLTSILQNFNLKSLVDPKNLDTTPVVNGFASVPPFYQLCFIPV
# CYP2D6 = CYP2D6 (Homo sapiens, UniProt P10635); experiment: Inhibition of CYP2D6 in human liver Microsome using dextromethorphan as substrate preincubated for 10 mins followed by NADPH addition and further incubated for 10 mins as substrate by LC-MS/MS analysis relative to control; details: liver microsomes, probe dextromethorphan
# CYP2D6, sequence (P10635 whole entry): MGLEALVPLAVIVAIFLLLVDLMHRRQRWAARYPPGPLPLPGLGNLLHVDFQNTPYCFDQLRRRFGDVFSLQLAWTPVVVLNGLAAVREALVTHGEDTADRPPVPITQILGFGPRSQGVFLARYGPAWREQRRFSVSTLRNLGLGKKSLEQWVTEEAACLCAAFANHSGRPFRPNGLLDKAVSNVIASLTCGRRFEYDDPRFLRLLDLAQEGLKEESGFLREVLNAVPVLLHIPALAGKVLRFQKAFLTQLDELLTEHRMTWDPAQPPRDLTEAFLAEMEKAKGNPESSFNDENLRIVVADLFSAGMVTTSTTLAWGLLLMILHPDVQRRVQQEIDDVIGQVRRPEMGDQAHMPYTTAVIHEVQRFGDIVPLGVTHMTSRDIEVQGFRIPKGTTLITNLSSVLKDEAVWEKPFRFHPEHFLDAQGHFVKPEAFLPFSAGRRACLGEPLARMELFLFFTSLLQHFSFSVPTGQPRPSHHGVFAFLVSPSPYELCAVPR
# Candida albicans [19] = experiment: Anti-biofilm activity in Candida albicans CPCC400616 assessed as inhibition of biofilm formation measured up to 24 hrs by XTT assay; format: functional, organism-based; details: time hrs <=24
# Method in brief: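 C. albicans CPCC400616 suspension allowed to adhere in 96-well plates at 37 °C; non-adherent cells and medium removed after 3, 6, 18 or 24 h. Wells washed with PBS, compounds added at graded concentrations in fresh RPMI 1640, then incubated a further 24 h at 37 °C. Biofilm quantified semiquantitatively by XTT reduction. SMIC50 is the concentration inhibiting biofilm metabolic activity by 50%.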
# [20] = Metabolic stability in human plasma assessed as parent compound remaining after 120 mins by LC-MS/MS analysis; format: ADME, cell-free; details: read-out: Stability
# [21] = target: T1, Lanosterol 14-alpha demethylase; experiment: Inhibition of CYP51 in Candida albicans assessed as Eburicol level at 0.015 ug/ml measured after 18 hrs by GC-MS analysis relative to control; design: scale not given: the % may be the effect or the level left; details: at 0.015 µg/mL
# Candida albicans [22] = experiment: Fungicidal activity in Candida albicans CPCC400616 assessed as reduction in viable colony formation measured after 24 hrs by time kill assay; format: functional, organism-based
# [23] = target: T1, Lanosterol 14-alpha demethylase; experiment: Inhibition of CYP51 in Candida albicans assessed as lanosterol level at 0.015 ug/ml measured after 18 hrs by GC-MS analysis relative to control; design: scale not given: the % may be the effect or the level left; details: at 0.015 µg/mL
# [24] = target: T1, Lanosterol 14-alpha demethylase; experiment: Inhibition of CYP51 in Candida albicans assessed as other sterols level at 0.015 ug/ml measured after 18 hrs by GC-MS analysis relative to control; design: scale not given: the % may be the effect or the level left; details: at 0.015 µg/mL
# [25] = Metabolic stability in human plasma assessed as half life after 60 mins by LC-MS/MS analysis; format: ADME, cell-free
# Candida albicans [26] = experiment: Fungicidal activity in Candida albicans CPCC400616 assessed as reduction in viable colony formation measured within 16 hrs by time kill assay; format: functional; details: time hrs <16
# Method in brief: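 Diluted samples were plated on PDA and incubated 24 h at 35 °C. CFU were counted and log10 CFU/mL was plotted against time. Detection limit was 100 CFU/mL. Run in triplicate.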
# [27] = Metabolic stability in human plasma assessed as parent compound remaining after 60 mins by LC-MS/MS analysis; format: ADME, cell-free; details: read-out: Stability
# [28] = target: T1, Lanosterol 14-alpha demethylase; experiment: Inhibition of CYP51 in Candida albicans assessed as Ergosterol level at 0.015 ug/ml measured after 18 hrs by GC-MS analysis (reference value: 96.93 %); design: scale not given: the % may be the effect or the level left; details: at 0.015 µg/mL
# [29] = target: T1, Lanosterol 14-alpha demethylase; experiment: Inhibition of CYP51 in Candida albicans assessed as 14alpha-methylfecosterol level at 0.015 ug/ml measured after 18 hrs by GC-MS analysis relative to control; design: scale not given: the % may be the effect or the level left; details: at 0.015 µg/mL
SMILES,MBIC50 (Candida albicans [1]) [µg/mL],MIC (Candida albicans [2]) [µg/mL],MIC (Candida albicans [3]) [µg/mL],MIC (Candida parapsilosis) [µg/mL],MIC (Nakaseomyces glabratus) [µg/mL],MBIC50 (Candida albicans [5]) [µg/mL],IC50 (MCF7) [µM],MIC (Candida albicans [7]) [µg/mL],MIC (Candida albicans [8]) [µg/mL],IC50 (THLE-2) [µM],MIC (Pichia kudriavzevii) [µg/mL],MIC (Candida tropicalis) [µg/mL],MIC (Candida albicans [10]) [µg/mL],MBIC50 (Candida albicans [11]) [µg/mL],MIC (Cryptococcus neoformans) [µg/mL],MIC (Candida albicans [13]) [µg/mL],MIC (Candida albicans [15]) [µg/mL],MFC (Candida albicans [17]) [µg/mL],MIC (Candida albicans [18]) [µg/mL],IC50 (A549) [µM],further results
OC(Cn1cncn1)(Cn1cncn1)c1ccc(F)cc1F [FLUCONAZOLE],>64,> 64,> 64,2,4,32,> 30,> 64,0.5,> 30,8,0.5,> 64,>64,4,> 64,1,> 64,> 64,> 30,MBIC50 (Candida albicans [4]): >64 µg/mL; Activity [6]: 22.35%; Activity [9]: 3.15%; Activity [12]: 29.02%; Activity [14]: 34.42%; Activity [16]: 4.21%
Nc1ccc(S(=O)(=O)Nc2ccnn2-c2ccccc2)cc1 [SULFAPHENAZOLE],,,,,,,,,,,,,,,,,,,,,inhibition at 10 min (CYP2C9): 84.5%
C=C[C@H]1C[N@@]2CC[C@H]1C[C@@H]2[C@@H](O)c1ccnc2ccc(OC)cc12 [QUINIDINE],,,,,,,,,,,,,,,,,,,,,inhibition at 10 min (CYP2D6): 96.2%
Cc1ccc(C(=O)C(Cn2ccnc2)NC(=O)c2ccc(-c3ccc(Cl)cc3)s2)cc1 (centres undefined),>64,1,1,0.5,0.25,1,> 30,1,< 0.03,16.1,1,< 0.03,0.25,8,0.5,0.5,< 0.03,0.125,1,19.1,Activity (Candida albicans [19]): Dose-Dependent Effect; remaining at 2 h [20]: 89.5%; Activity [21]: 31.02%; Activity (Candida albicans [22]): Dose-Dependent Effect; Activity [23]: 42.91%; Activity [24]: 8.64%; half-life [25]: > 4.8 h; Activity (Candida albicans [26]): 2 log10CFU/ml; remaining at 1 h [27]: 93.1%; Activity [28]: 5.06%; Activity [29]: 3.2%
